Reference: ChEMBL document CHEMBL5303300, “EUbOPEN Chemogenomics Library - Multiplex” (2023)
Where “and” joins values, the source holds several entries; their conditions need not be identical. Equal values may be shown once.

Experiments:
Format in all cases: toxicity, cell-based
Fibroblast = experiment: Multiplex assay against human fibroblast; conditions: number of replicates 2
How it was run: (§1)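 Live cells were stained at seeding with Hoechst33342, BioTracker Green Microtubule Cytoskeleton Dye, MitoTracker Red and Annexin V Alexa Fluor 680, then imaged on a CQ1 microscope at 37°C and 5% CO2 after compound addition. CellPathfinder machine-learning gating split cells into Hoechst high-intensity objects or normal cells. Normal cells were split into healthy, pyknosed or fragmented nuclei, and pyknosed cells into mitotic or apoptotic. Tubulin, mitochondrial-mass and membrane-permeability phenotypes are per cents of healthy-nucleus cells.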

HEK-293T = experiment: Multiplex assay against HEK293T; conditions: human, number of replicates 2; how it was run: as §1
U2OS = experiment: Multiplex assay against U2OS; conditions: human, number of replicates 2; how it was run: as §1
[1] = 12 h, 1 µM, compound concentration 1 uM
[2] = 12 h, 10 µM, compound concentration 10 uM
[3] = 24 h, 1 µM, compound concentration 1 uM
[4] = 24 h, 10 µM, compound concentration 10 uM
[5] = 48 h, 1 µM, compound concentration 1 uM
[6] = 48 h, 10 µM, compound concentration 10 uM

N=C(N)NCCC[C@H](NC(=O)COCC(c1ccccc1)c1ccccc1)C(=O)O.O=C(O)C(F)(F)F
Population Apoptotic (%) (Fibroblast; [1]): 42% and 45%
Population Fragmented Nuclei (%) (Fibroblast; [1]): 6% and 9%
Population Healthy Nuclei (%) (Fibroblast; [1]): 71% and 75%
Population Hoechst High Intensity Objects (%) (Fibroblast; [1]): 0%
Population Membrane Permeable-Phenotype (%) (Fibroblast; [1]): 5% and 3%
Population Mitochondria Different-Phenotype (%) (Fibroblast; [1]): 0% and 4%
Population Mitotic Cells (%) (Fibroblast; [1]): 57% and 54%
Population Normal (%) (Fibroblast; [1]): 100%
Population Pyknosed Nuclei (%) (Fibroblast; [1]): 22% and 14%
Population Tubulin-Different-Phenotype (%) (Fibroblast; [1]): 17% and 12%
Total Cell Count (Fibroblast; [1]): 172 and 221
Population Apoptotic (%) (Fibroblast; [2]): 38% and 55%
Population Fragmented Nuclei (%) (Fibroblast; [2]): 9% and 10%
Population Healthy Nuclei (%) (Fibroblast; [2]): 79% and 71%
Population Hoechst High Intensity Objects (%) (Fibroblast; [2]): 0%
Population Membrane Permeable-Phenotype (%) (Fibroblast; [2]): 8% and 4%
Population Mitochondria Different-Phenotype (%) (Fibroblast; [2]): 0%
Population Mitotic Cells (%) (Fibroblast; [2]): 61% and 44%
Population Normal (%) (Fibroblast; [2]): 100%
Population Pyknosed Nuclei (%) (Fibroblast; [2]): 11% and 18%
Population Tubulin-Different-Phenotype (%) (Fibroblast; [2]): 17% and 7%
Total Cell Count (Fibroblast; [2]): 161 and 156
Population Apoptotic (%) (Fibroblast; [3]): 63% and 48%
Population Fragmented Nuclei (%) (Fibroblast; [3]): 11% and 14%
Population Healthy Nuclei (%) (Fibroblast; [3]): 64% and 67%
Population Hoechst High Intensity Objects (%) (Fibroblast; [3]): 0%
Population Membrane Permeable-Phenotype (%) (Fibroblast; [3]): 2% and 4%
Population Mitochondria Different-Phenotype (%) (Fibroblast; [3]): 0% and 3%
Population Mitotic Cells (%) (Fibroblast; [3]): 36% and 51%
Population Normal (%) (Fibroblast; [3]): 100%
Population Pyknosed Nuclei (%) (Fibroblast; [3]): 23% and 18%
Population Tubulin-Different-Phenotype (%) (Fibroblast; [3]): 11% and 9%
Total Cell Count (Fibroblast; [3]): 171 and 247
Population Apoptotic (%) (Fibroblast; [4]): 40% and 57%
Population Fragmented Nuclei (%) (Fibroblast; [4]): 14% and 16%
Population Healthy Nuclei (%) (Fibroblast; [4]): 71% and 70%
Population Hoechst High Intensity Objects (%) (Fibroblast; [4]): 0%
Population Membrane Permeable-Phenotype (%) (Fibroblast; [4]): 7%
Population Mitochondria Different-Phenotype (%) (Fibroblast; [4]): 1% and 0%
Population Mitotic Cells (%) (Fibroblast; [4]): 59% and 42%
Population Normal (%) (Fibroblast; [4]): 100%
Population Pyknosed Nuclei (%) (Fibroblast; [4]): 13%
Population Tubulin-Different-Phenotype (%) (Fibroblast; [4]): 16% and 11%
Total Cell Count (Fibroblast; [4]): 158 and 160
Population Apoptotic (%) (Fibroblast; [5]): 69% and 74%
Population Fragmented Nuclei (%) (Fibroblast; [5]): 15% and 18%
Population Healthy Nuclei (%) (Fibroblast; [5]): 65% and 68%
Population Hoechst High Intensity Objects (%) (Fibroblast; [5]): 0%
Population Membrane Permeable-Phenotype (%) (Fibroblast; [5]): 7% and 4%
Population Mitochondria Different-Phenotype (%) (Fibroblast; [5]): 0%
Population Mitotic Cells (%) (Fibroblast; [5]): 30% and 25%
Population Normal (%) (Fibroblast; [5]): 100%
Population Pyknosed Nuclei (%) (Fibroblast; [5]): 19% and 12%
Population Tubulin-Different-Phenotype (%) (Fibroblast; [5]): 12% and 5%
Total Cell Count (Fibroblast; [5]): 172 and 253
Population Apoptotic (%) (Fibroblast; [6]): 61% and 94%
Population Fragmented Nuclei (%) (Fibroblast; [6]): 17% and 18%
Population Healthy Nuclei (%) (Fibroblast; [6]): 70% and 71%
Population Hoechst High Intensity Objects (%) (Fibroblast; [6]): 0%
Population Membrane Permeable-Phenotype (%) (Fibroblast; [6]): 4% and 6%
Population Mitochondria Different-Phenotype (%) (Fibroblast; [6]): 0%
Population Normal (%) (Fibroblast; [6]): 100%
Population Pyknosed Nuclei (%) (Fibroblast; [6]): 11% and 10%
Population Tubulin-Different-Phenotype (%) (Fibroblast; [6]): 8%
Total Cell Count (Fibroblast; [6]): 151 and 170
Population Apoptotic (%) (HEK-293T; [1]): 49% and 39%
Population Fragmented Nuclei (%) (HEK-293T; [1]): 2%
Population Healthy Nuclei (%) (HEK-293T; [1]): 85%
Population Hoechst High Intensity Objects (%) (HEK-293T; [1]): 5% and 6%
Population Membrane Permeable-Phenotype (%) (HEK-293T; [1]): 2% and 3%
Population Mitochondria Different-Phenotype (%) (HEK-293T; [1]): 13% and 9%
Population Mitotic Cells (%) (HEK-293T; [1]): 50% and 60%
Population Normal (%) (HEK-293T; [1]): 94% and 93%
Population Pyknosed Nuclei (%) (HEK-293T; [1]): 12% and 11%
Population Tubulin-Different-Phenotype (%) (HEK-293T; [1]): 54% and 41%
Total Cell Count (HEK-293T; [1]): 596 and 692
Population Apoptotic (%) (HEK-293T; [2]): 60% and 68%
Population Fragmented Nuclei (%) (HEK-293T; [2]): 5% and 6%
Population Healthy Nuclei (%) (HEK-293T; [2]): 80% and 81%
Population Hoechst High Intensity Objects (%) (HEK-293T; [2]): 9% and 8%
Population Membrane Permeable-Phenotype (%) (HEK-293T; [2]): 2%
Population Mitochondria Different-Phenotype (%) (HEK-293T; [2]): 19% and 14%
Population Mitotic Cells (%) (HEK-293T; [2]): 39% and 31%
Population Normal (%) (HEK-293T; [2]): 90% and 91%
Population Pyknosed Nuclei (%) (HEK-293T; [2]): 14% and 12%
Population Tubulin-Different-Phenotype (%) (HEK-293T; [2]): 55% and 41%
Total Cell Count (HEK-293T; [2]): 543 and 565
Population Apoptotic (%) (HEK-293T; [3]): 43% and 44%
Population Fragmented Nuclei (%) (HEK-293T; [3]): 4%
Population Healthy Nuclei (%) (HEK-293T; [3]): 89% and 88%
Population Hoechst High Intensity Objects (%) (HEK-293T; [3]): 7% and 10%
Population Membrane Permeable-Phenotype (%) (HEK-293T; [3]): 3%
Population Mitochondria Different-Phenotype (%) (HEK-293T; [3]): 2% and 3%
Population Mitotic Cells (%) (HEK-293T; [3]): 56% and 55%
Population Normal (%) (HEK-293T; [3]): 92% and 89%
Population Pyknosed Nuclei (%) (HEK-293T; [3]): 5% and 7%
Population Tubulin-Different-Phenotype (%) (HEK-293T; [3]): 20% and 31%
Total Cell Count (HEK-293T; [3]): 1117 and 835
Population Apoptotic (%) (HEK-293T; [4]): 49% and 48%
Population Fragmented Nuclei (%) (HEK-293T; [4]): 6% and 7%
Population Healthy Nuclei (%) (HEK-293T; [4]): 83% and 79%
Population Hoechst High Intensity Objects (%) (HEK-293T; [4]): 7%
Population Membrane Permeable-Phenotype (%) (HEK-293T; [4]): 2%
Population Mitochondria Different-Phenotype (%) (HEK-293T; [4]): 7% and 6%
Population Mitotic Cells (%) (HEK-293T; [4]): 50% and 51%
Population Normal (%) (HEK-293T; [4]): 92%
Population Pyknosed Nuclei (%) (HEK-293T; [4]): 9% and 12%
Population Tubulin-Different-Phenotype (%) (HEK-293T; [4]): 27% and 25%
Total Cell Count (HEK-293T; [4]): 838 and 806
Population Apoptotic (%) (HEK-293T; [5]): 12%
Population Fragmented Nuclei (%) (HEK-293T; [5]): 15% and 9%
Population Healthy Nuclei (%) (HEK-293T; [5]): 82% and 87%
Population Hoechst High Intensity Objects (%) (HEK-293T; [5]): 9% and 7%
Population Membrane Permeable-Phenotype (%) (HEK-293T; [5]): 5% and 4%
Population Mitochondria Different-Phenotype (%) (HEK-293T; [5]): 0%
Population Mitotic Cells (%) (HEK-293T; [5]): 87%
Population Normal (%) (HEK-293T; [5]): 90% and 92%
Population Pyknosed Nuclei (%) (HEK-293T; [5]): 2% and 3%
Population Tubulin-Different-Phenotype (%) (HEK-293T; [5]): 10% and 14%
Total Cell Count (HEK-293T; [5]): 3157 and 1745
Population Apoptotic (%) (HEK-293T; [6]): 14% and 24%
Population Fragmented Nuclei (%) (HEK-293T; [6]): 15% and 13%
Population Healthy Nuclei (%) (HEK-293T; [6]): 81% and 83%
Population Hoechst High Intensity Objects (%) (HEK-293T; [6]): 7% and 6%
Population Membrane Permeable-Phenotype (%) (HEK-293T; [6]): 7% and 4%
Population Mitochondria Different-Phenotype (%) (HEK-293T; [6]): 0%
Population Mitotic Cells (%) (HEK-293T; [6]): 85% and 75%
Population Normal (%) (HEK-293T; [6]): 92% and 93%
Population Pyknosed Nuclei (%) (HEK-293T; [6]): 2%
Population Tubulin-Different-Phenotype (%) (HEK-293T; [6]): 12% and 10%
Total Cell Count (HEK-293T; [6]): 2204 and 2125
Population Apoptotic (%) (U2OS; [1]): 100% and 45%
Population Healthy Nuclei (%) (U2OS; [1]): 40% and 87%
Population Hoechst High Intensity Objects (%) (U2OS; [1]): 0%
Population Membrane Permeable-Phenotype (%) (U2OS; [1]): 0% and 1%
Population Mitochondria Different-Phenotype (%) (U2OS; [1]): 0%
Population Normal (%) (U2OS; [1]): 100% and 99%
Population Pyknosed Nuclei (%) (U2OS; [1]): 13% and 9%
Population Tubulin-Different-Phenotype (%) (U2OS; [1]): 41% and 86%
Population Apoptotic (%) (U2OS; [2]): 50% and 58%
Population Fragmented Nuclei (%) (U2OS; [2]): 3%
Population Healthy Nuclei (%) (U2OS; [2]): 70% and 88%
Population Hoechst High Intensity Objects (%) (U2OS; [2]): 0%
Population Membrane Permeable-Phenotype (%) (U2OS; [2]): 4% and 1%
Population Mitochondria Different-Phenotype (%) (U2OS; [2]): 4% and 0%
Population Mitotic Cells (%) (U2OS; [2]): 50% and 41%
Population Normal (%) (U2OS; [2]): 100%
Population Tubulin-Different-Phenotype (%) (U2OS; [2]): 71% and 83%
Population Apoptotic (%) (U2OS; [3]): 40% and 51%
Population Healthy Nuclei (%) (U2OS; [3]): 55% and 88%
Population Hoechst High Intensity Objects (%) (U2OS; [3]): 0%
Population Membrane Permeable-Phenotype (%) (U2OS; [3]): 13% and 0%
Population Mitochondria Different-Phenotype (%) (U2OS; [3]): 0%
Population Mitotic Cells (%) (U2OS; [3]): 60% and 48%
Population Normal (%) (U2OS; [3]): 100%
Population Pyknosed Nuclei (%) (U2OS; [3]): 18% and 9%
Population Tubulin-Different-Phenotype (%) (U2OS; [3]): 73% and 87%
Population Apoptotic (%) (U2OS; [4]): 71% and 50%
Population Fragmented Nuclei (%) (U2OS; [4]): 7% and 2%
Population Healthy Nuclei (%) (U2OS; [4]): 73% and 88%
Population Hoechst High Intensity Objects (%) (U2OS; [4]): 0%
Population Membrane Permeable-Phenotype (%) (U2OS; [4]): 3% and 0%
Population Mitochondria Different-Phenotype (%) (U2OS; [4]): 3% and 0%
Population Mitotic Cells (%) (U2OS; [4]): 28% and 50%
Population Normal (%) (U2OS; [4]): 100%
Population Pyknosed Nuclei (%) (U2OS; [4]): 18% and 8%
Population Tubulin-Different-Phenotype (%) (U2OS; [4]): 67% and 85%
Population Apoptotic (%) (U2OS; [5]): 50% and 43%
Population Healthy Nuclei (%) (U2OS; [5]): 63% and 89%
Population Hoechst High Intensity Objects (%) (U2OS; [5]): 0%
Population Membrane Permeable-Phenotype (%) (U2OS; [5]): 11% and 0%
Population Mitochondria Different-Phenotype (%) (U2OS; [5]): 7% and 0%
Population Mitotic Cells (%) (U2OS; [5]): 50% and 56%
Population Normal (%) (U2OS; [5]): 100%
Population Pyknosed Nuclei (%) (U2OS; [5]): 14% and 6%
Population Tubulin-Different-Phenotype (%) (U2OS; [5]): 73% and 85%
Population Apoptotic (%) (U2OS; [6]): 35% and 55%
Population Fragmented Nuclei (%) (U2OS; [6]): 7% and 2%
Population Healthy Nuclei (%) (U2OS; [6]): 70% and 93%
Population Hoechst High Intensity Objects (%) (U2OS; [6]): 0%
Population Membrane Permeable-Phenotype (%) (U2OS; [6]): 2% and 1%
Population Mitochondria Different-Phenotype (%) (U2OS; [6]): 2% and 0%
Population Mitotic Cells (%) (U2OS; [6]): 64% and 44%
Population Normal (%) (U2OS; [6]): 100% and 99%
Population Tubulin-Different-Phenotype (%) (U2OS; [6]): 63% and 95%
